From ChEMBL document CHEMBL5653624 (Biochem Pharmacol, 2016)
The source made the active and inactive calls.

Key:
RAW264.7 [1] = assay: Antiinflammatory activity in mouse RAW264.7 cells assessed as down regulation of LPS/IFNgamma-induced IL-6 gene expression at 1 uM preincubated for 20 hrs followed by LPS/IFNgamma stimulation and measured after 4 hrs by RT-qPCR analysis; format: functional, cell-based; conditions: time 24.0 hrs
Procedure, shortened: (§1)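 RAW 264.7 macrophages in DMEM/10% FBS received 1 μM RGFP966 for 20 h, with LPS/IFNγ for the last 4 h. Washed with cold DPBS, total RNA isolated, integrity checked by 28S/18S. RT-qPCR by comparative Ct (2−ΔΔCt), fold change versus LPS/IFNγ control. Mean ± SD of 3–5 independent experiments.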

HASMC = assay: Antiinflammatory activity in HASMC cells assessed as effect on LPS/IFNgamma-induced IL-10 gene expression at 2 uM […] by RT-qPCR analysis; format: functional, cell-based; conditions: Homo sapiens
Procedure, shortened: (§2)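 HBE cells (passage 73–103) or immortalized hASM cells (2–3 donors, passage 27–35), serum-starved. Then 2 μM RGFP966 for 20 h, with LPS/IFNγ for the last 4 h. Total RNA isolated; RT-qPCR by 2−ΔΔCt, fold change versus LPS/IFNγ control. Mean ± SD of 3–5 independent experiments.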

RAW264.7 [2] = assay: Antiinflammatory activity in LPS/IFNgamma-stimulated mouse RAW264.7 cells assessed as effect on HDAC1 mRNA expression preincubated for 20 hrs followed by LPS/IFNgamma stimulation and measured after 4 hrs by RT-qPCR analysis; format: functional, cell-based; conditions: time 24.0 hrs
RAW264.7 [3] = assay: Effect on HDAC3-NFkappaB p65 protein-protein interaction in LPS/IFNgamma-stimulated mouse RAW264.7 cells at 1 uM preincubated for 20 hrs followed by LPS/IFNgamma stimulation and measured after 1 hr by immunoprecipitation analysis; format: cell-based
Procedure, shortened: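 RAW 264.7 cells treated for 20 h, then LPS/IFNγ-stimulated. Lysates rotated 4 h at 4 °C and cleared. NF-κB p65 immunoprecipitated with mouse monoclonal antibody overnight at 4 °C, then Protein A/G agarose for 6 h at 4 °C, followed by washes. Immunoblot for HDAC 3, densitometry normalized to NF-κB p65. Mean ± SD of 3 experiments.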

HBE [4] = assay: Antiinflammatory activity in HBE cells assessed as effect on LPS/IFNgamma-induced TNFalpha gene expression at 2 uM […] by RT-qPCR analysis; format: functional, cell-based; conditions: Homo sapiens; procedure, shortened: as §2
RAW264.7 [5] = assay: Antiinflammatory activity in mouse RAW264.7 cells assessed as down regulation of LPS/IFNgamma-induced IL-1beta gene expression at 1 uM preincubated for 20 hrs followed by LPS/IFNgamma stimulation and measured after 4 hrs by RT-qPCR analysis; format: functional, cell-based; conditions: time 24.0 hrs; procedure, shortened: as §1
HBE [6] = assay: Antiinflammatory activity in HBE cells assessed as effect on LPS/IFNgamma-induced iNOS gene expression at 2 uM […] by RT-qPCR analysis; format: functional, cell-based; conditions: Homo sapiens; procedure, shortened: as §2
Lung [7] = assay: Antiinflammatory activity in C57bl/6 mouse precision-cut lung slices assessed as effect on LPS/IFNgamma-induced HDAC3 gene expression at 1 to 10 uM preincubated for 20 hrs followed by LPS/IFNgamma stimulation and measured after 4 hrs by RT-qPCR analysis; format: functional, tissue-based; conditions: dose 1-10 µM, time 24.0 hrs
Lung [8] = assay: Antiinflammatory activity in C57bl/6 mouse precision-cut lung slices assessed as upregulation of LPS/IFNgamma-induced IkappaBalpha expression at 1 to 10 uM preincubated for 20 hrs followed by LPS/IFNgamma stimulation and measured after 4 hrs by Western blot analysis; format: functional, tissue-based; conditions: dose 1-10 µM, time 24.0 hrs
Lung [9] = assay: Antiinflammatory activity in C57bl/6 mouse precision-cut lung slices assessed as upregulation of LPS/IFNgamma-induced IL-10 gene expression at 1 to 10 uM preincubated for 20 hrs followed by LPS/IFNgamma stimulation and measured after 4 hrs by RT-qPCR analysis relative to control; format: functional; conditions: dose 1-10 µM; time 24 hrs
Procedure, shortened: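 PCLS, 250 μm thick, cut from agarose-filled lungs of male C57bl/6 mice (24–28 g, 8–10 weeks). Three slices per well at 37 °C, 5% CO2. Slices received RGFP966 at 1 and 10 μM final for 20 h, with 10 ng/ml LPS and 10 ng/ml IFNγ stimulation. RNA isolated; RT-qPCR fold change versus LPS/IFNγ control by 2−ΔΔCt. Mean ± SD, n = 3–5.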

RAW264.7 [10] = assay: Antiinflammatory activity in LPS/IFNgamma-stimulated mouse RAW264.7 cells assessed as reduction in HDAC2 expression preincubated for 20 hrs followed by LPS/IFNgamma stimulation and measured after 4 hrs by Western blot analysis; format: functional, cell-based; conditions: time 24.0 hrs
Procedure, shortened: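 RAW 264.7 cells were LPS/IFNγ-stimulated after inhibitor exposure, then lysed in Hepes/Triton buffer containing DTT, butyrate and protease inhibitors, freeze-thawed and cleared. Immunoblot with milk blocking and overnight primary antibody at 4 °C. Densitometry normalized to β-actin, LPS/IFNγ control set at 100%. Mean ± SD of 4 independent experiments.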

RAW264.7 [11] = assay: Antiinflammatory activity in LPS/IFNgamma-stimulated mouse RAW264.7 cells assessed as effect on HDAC2 mRNA expression preincubated for 20 hrs followed by LPS/IFNgamma stimulation and measured after 4 hrs by RT-qPCR analysis; format: functional, cell-based; conditions: time 24.0 hrs
[12] = biological target: T1, Histone deacetylase 3 (Mus musculus) (UniProt O88895); assay: Inhibition of HDAC3 in mouse RAW264.7 cells assessed as effect on histone H3 acetylation measured after 20 hrs by Western blot analysis; format: cell-based
T1 sequence (whole entry): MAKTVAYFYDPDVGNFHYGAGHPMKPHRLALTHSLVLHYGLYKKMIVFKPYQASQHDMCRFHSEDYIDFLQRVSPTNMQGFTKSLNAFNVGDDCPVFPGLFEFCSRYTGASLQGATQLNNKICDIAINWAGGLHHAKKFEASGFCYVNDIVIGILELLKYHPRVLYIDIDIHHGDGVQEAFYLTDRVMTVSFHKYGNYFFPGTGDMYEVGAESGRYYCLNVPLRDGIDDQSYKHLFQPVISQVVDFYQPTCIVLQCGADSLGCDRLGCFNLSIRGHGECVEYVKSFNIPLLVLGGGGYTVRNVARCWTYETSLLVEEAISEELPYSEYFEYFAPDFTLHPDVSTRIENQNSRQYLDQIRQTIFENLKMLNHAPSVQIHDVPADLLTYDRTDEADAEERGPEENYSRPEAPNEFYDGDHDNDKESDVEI
Procedure, shortened: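 Histones extracted from RAW 264.7 cells after 20 h inhibitor treatment, protein quantified by micro BCA (BSA standard), and H3 and H4 acetylation assessed by Western blot versus vehicle-treated cells.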

Lung [13] = assay: Antiinflammatory activity in C57bl/6 mouse precision-cut lung slices assessed as effect on LPS/IFNgamma-induced HDAC3 expression at 1 to 10 uM preincubated for 20 hrs followed by LPS/IFNgamma stimulation and measured after 4 hrs by Western blot analysis; format: functional, tissue-based; conditions: dose 1-10 µM, time 24.0 hrs
RAW264.7 [14] = assay: Cytotoxicity against mouse RAW264.7 cells assessed as reduction in cell viability at 1 uM measured after 20 hrs by MTS assay; format: toxicity, cell-based; conditions: raw264.7, 20 h
Procedure, shortened: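 MTS viability assay. RAW 264.7 cells seeded at 25,000 cells/cm2; HBE and hASM cells at 70% confluency and serum-starved for 24 h. Exposure for 20 h with LPS/IFNγ stimulation. MTS reagent added for 1 h at 37 °C in the dark, absorbance read at 490 nm. LPS/IFNγ-stimulated cells without inhibitor set at 100%.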

Nc1cc(F)ccc1NC(=O)/C=C/c1cnn(C/C=C/c2ccccc2)c1
active: Activity (RAW264.7 [1]) | Activity (RAW264.7 [5]) | Activity (Lung [8]) | Activity (RAW264.7 [10])
2: fold change (FC) (Lung [9])
Non-Toxic: Activity (RAW264.7 [14])
inactive: Activity (HASMC) | Activity (RAW264.7 [2]) | Activity (RAW264.7 [3]) | Activity (HBE [4]) | Activity (HBE [6]) | Activity (Lung [7]) | Activity (RAW264.7 [11]) | inhibition [12] | Activity (Lung [13])
